Source: PubChem BioAssay
PHOSPHO1 block = inhibitors of human PHOSPHO1 phosphatase | Q8TCT1 | recombinant PHOSPHO1, absorbance phosphatase assay | inhibition, % at 13.3 µM | 1.1% of 290,000 active | AID 1565; in the data active = inhibition above about 60%
Target sequence (Q8TCT1 whole entry, looked up): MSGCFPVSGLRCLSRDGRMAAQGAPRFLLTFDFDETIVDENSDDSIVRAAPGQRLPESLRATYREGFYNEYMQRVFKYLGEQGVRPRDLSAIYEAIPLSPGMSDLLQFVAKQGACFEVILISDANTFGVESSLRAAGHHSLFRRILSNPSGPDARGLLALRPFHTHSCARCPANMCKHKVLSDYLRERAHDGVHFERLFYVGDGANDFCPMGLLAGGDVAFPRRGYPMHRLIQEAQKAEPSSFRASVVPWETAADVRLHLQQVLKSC
HSF1 inh = HSF1 inhibition; AID 2098; activity change, negative = inhibition, % at 7.5 µM (by protocol); 0.77% of 300,000 active; NIH3T3-HGL HSE-luciferase, MG132-induced, luminescence 8 h; stronger effect = lower value;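 active = more than half of replicate wells show activity change below -50%, luminescence cut by over half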;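 note: luciferase reports HSF-1 transcriptional activity via heat shock element; 0% = median of DMSO wells and -100% = zero luminescence signal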
ALR inh = blocks human ALR sulfhydryl oxidase activity; inhibition, % (no concentration beside the values); AID 485317; purified ALR, DTT oxidation, H2O2 HRP-luminol luminescence; P55789; 3.8% of 290,000 active;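 active = mean replicate inhibition above about 79%, with every replicate also reaching it, limit read from the data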
core dimer inh = blocks dimerization of HCV core protein; inhibition, % at 5 µM; 0.33% of 300,000 active; AID 1899; TR-FRET GST/Flag-core106 dimerization, 1536-well;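 active = inhibition above the mean of all tested compounds plus 3 SD, set per screening campaign, cut at about 45% in these data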
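Material: Tagged HCV core106 pair (GST and Flag) | Amount: GST-core106 13.5 nM, Flag-core106 17 nM | Medium: KF-containing HEPES buffer, pH 7.45, DTT, CHAPS, BSA | Reagent: Eu donor and XL665 acceptor anti-tag antibodies | Schedule: 4 h at 22.5 °C | Technique: Time-resolved FRET, ex 340 nm, em 617 and 671 nm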
AI-2 QS modul = Vibrio harveyi AI-2 quorum sensing modulation. activity change, % at 7.5 µM. AID 2094. Vibrio harveyi JMH597 AI-2 luminescence/OD600 ratio, 9 h; stronger effect = lower value; strain lacks LuxN and CqsS sensors; 0 = neutral-control median. 0.4% of 300,000 active; in the data active = activity change below about -75%, passing the limit was not always enough;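 note: luminescence divided by OD600 gain over 9 h not by final OD600 alone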
HSF-1 act = increases HSF-1 driven luciferase reporter signal. NIH3T3-HGL HSF-1 luciferase reporter, MG132, 8 h; 100% = twice DMSO control signal. activation, % at 9 µM. 1.7% of 300,000 active;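 active = mean replicate activation of at least 50% with a set share of replicates each reaching 50%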;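 note: 0% = median of the neutral control wells and 100% = twice that signal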
* = called active by the depositor; ? = inconclusive; . = no result given. Compounds with a hit are over-represented: about 6.8% of the library has one in this group of screens.

SMILES	PHOSPHO1 block	HSF1 inh	ALR inh	core dimer inh	AI-2 QS modul	HSF-1 act
c1ccc2c(c1)CCN(C1=Nc3cccc4cccc1c34)C2	27	.	.	.	.	.
O=C(Nc1ccc(Cl)cc1)N1CCc2ccccc2C1	24	42	-2	4	13	80*
CCCN1C(=O)CC(=O)N=C1SCC(=O)Nc1ccccc1F	.	.	99*	.	.	.
CC(C#N)(NC(=O)CN1CCN(S(=O)(=O)c2ccccc2Cl)CC1)C1CC1 (configuration not stated)	.	.	-4	.	.	.
Cc1nc2ccc(S(=O)(=O)NC(C(=O)Nc3nccs3)C(C)C)cc2s1 (configuration not stated)	6	2	92*	-2	26	-1
CC(=O)c1ccc(N2CCN(C(=O)C3CCC3)CC2)cc1	20	0	.	-4	20	-2
COc1ccc(/C=N/NC(=O)C(=O)NCc2cccnc2)cc1	-14	-1	41	-3	36	10
CSc1ccc(C2=CC(=O)C[C@H](c3ccc(Cl)cc3)C2)cc1	.	.	1	.	.	.
Cc1cc(C)n2cc(CSc3nncn3C)nc2n1	6	-15	8	-1	12	-5
COc1ccccc1CN1C(=O)CCC1(C)C(=O)NCc1cccnc1 (configuration not stated)	-17	-8	-17	-2	13	5
Cc1c(C(=O)NNC(=S)Nc2cccc(Cl)c2)nnn1-c1ccccc1	1	13	91*	9	14	?
Cc1cc(C(=O)COC(=O)COc2ccccc2C#N)c(C)n1CC1CCCO1 (configuration not stated)	.	.	1	.	.	.
COc1cc(C(=O)Nc2nnc(CC(C)C)s2)c([N+](=O)[O-])cc1OC	38	2	-19	7	-9	8
CC(C)(C)C1CCC(=NNc2nc3ccccc3[nH]2)CC1 (configuration not stated)	15	-18	98*	1	28	-22
COc1ccc(CCSc2nnc(C3CCCCC3)n2N)cc1	59	-2	96*	-1	13	-6
O=C(NCCCN1CCN(c2ccccc2)CC1)C1CCCN(c2ncnc3c2nc2n3CCCCC2)C1 (configuration not stated)	44	-2	99*	-3	12	-4
Cc1cc(NC(=O)c2ccccc2)ccc1NC(=O)c1ccccc1Cl	25	8	-5	8	2	1
COc1ccc(Cl)cc1NC(=O)NCc1ccc2c(c1)OCO2	4	4	-3	-1	25	6
CC(/C=C/c1cccs1)=C\C(=O)O	8	38	-11	-8	8	92*
Cc1nc2cc(NC(=O)Nc3ccc(Br)cc3)ccc2o1	4	19	-6	4	13	58*
COc1ccc(CN(C(=O)c2snc(C(N)=O)c2N)C(C(=O)NC2CCCC2)c2ccco2)cc1 (configuration not stated)	15	-3	.	10	28	8
O=C(CCC1CCCCC1=O)c1ccccc1 (configuration not stated)	15	5	-3	1	35	2
O=C(C1CCCN(Cc2ccc(Br)cc2)C1)N1CCCCC1 (configuration not stated)	28	-2	90*	6	19	-2
CCN(CC)c1ccc(NC(=O)CN(C)Cc2cccs2)cc1	16	0	99*	2	23	11
Nc1nc2ccccc2cc1-c1cccs1	33	10	-4	5	12	53*
COCCNC(=S)N(c1ccccc1)C(C)C	15	4	50	-4	10	20
CCOC(=O)Cc1nnc(Nc2cccc(C)c2)c2ccccc12	-9	65	.	-1	45	80*
